Measured values: publication PMC3525873 (British Journal of Pharmacology, 2012)

Key:
Assay type in all cases: cell-based
TRPC3 = biological target: T1, TRPC3 (Homo sapiens, UniProt Q13507); assay: Patch-clamp of TRPC3 currents in HEK293 cells transiently expressing TRPC3; conditions: 3 μM pre-incubation, carbachol
T1 sequence (Q13507 74-921 limits assumed): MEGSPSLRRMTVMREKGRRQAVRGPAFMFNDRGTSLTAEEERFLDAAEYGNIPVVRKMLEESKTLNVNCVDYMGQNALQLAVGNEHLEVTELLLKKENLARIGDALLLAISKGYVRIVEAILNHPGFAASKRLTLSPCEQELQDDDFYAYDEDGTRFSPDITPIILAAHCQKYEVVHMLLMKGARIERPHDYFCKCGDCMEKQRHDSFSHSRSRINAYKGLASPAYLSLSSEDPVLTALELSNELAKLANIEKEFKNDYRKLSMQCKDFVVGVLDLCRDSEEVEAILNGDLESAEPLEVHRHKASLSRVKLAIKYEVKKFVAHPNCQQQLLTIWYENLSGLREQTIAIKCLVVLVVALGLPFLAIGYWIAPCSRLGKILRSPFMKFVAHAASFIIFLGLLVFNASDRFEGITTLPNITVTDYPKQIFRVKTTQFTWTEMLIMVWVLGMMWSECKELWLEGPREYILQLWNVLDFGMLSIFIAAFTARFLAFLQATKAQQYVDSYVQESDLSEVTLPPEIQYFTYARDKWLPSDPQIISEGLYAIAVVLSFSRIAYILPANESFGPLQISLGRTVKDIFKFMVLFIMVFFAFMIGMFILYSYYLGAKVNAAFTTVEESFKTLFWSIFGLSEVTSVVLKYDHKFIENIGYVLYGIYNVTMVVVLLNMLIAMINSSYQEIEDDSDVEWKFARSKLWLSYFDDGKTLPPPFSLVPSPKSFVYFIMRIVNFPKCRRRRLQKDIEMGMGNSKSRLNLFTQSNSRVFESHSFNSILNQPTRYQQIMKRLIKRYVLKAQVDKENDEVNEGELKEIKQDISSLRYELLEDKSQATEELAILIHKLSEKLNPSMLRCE

RBL-2H3 cells = assay: Degranulation assay; conditions: ionomycin 0.4 μM
How it was run: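 RBL-2H3 cells grown to confluency, washed in RBL-2H3 buffer with 2 mM CaCl2, all incubations at 37°C. Test compound (3 or 10 μM) for 15 min, then ionomycin 0.4 μM final for 30 min. Stopped with 0.4 M glycine (pH 10.7), A405 read. Untreated and 2% triton-lysed cells served as basal/maximal references. n = 3 passages.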

[1] = biological target: STIM1/Orai1-mediated SOCE (Rattus norvegicus, UniProt Q5M848); assay: Fura-2 Ca2+ re-addition, thapsigargin-depleted native RBL-2H3 cells
How it was run: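 Native RBL-2H3 cells were loaded with 2 μM Fura-2-AM for 45 min and perfused in Ca2+-free extracellular solution at room temperature. Stores depleted with 1 μM thapsigargin for 5 min. Test compound present ≥5 min before and throughout. Ca2+ entry evoked by 2 mM Ca2+ re-addition; 340/380 nm ratio read (510 nm emission). Inhibition expressed as % of control peak entry. IC50 by 4-parameter logistic fit; 3–5 experiments, 29–80 cells.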

[2] = biological target: CRAC currents in native RBL-2H3 cells (Rattus norvegicus, UniProt Q5M848); assay: Patch-clamp of CRAC currents in native RBL-2H3 cells; conditions: for Effect on CRAC Ca2+ entry-mediating conductance: 3 μM pre-incubation
How it was run: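 Whole-cell recording of native RBL-2H3 cells at room temperature. Stores depleted passively by 20 mM EGTA in the Cs-methanesulphonate pipette solution (pH 7.2). Bath contained 20 mM CaCl2 (pH 7.4). Ramps from −90 to +90 mV over 1 s, holding +30 mV. Test compound at 3 μM, pre-incubated or applied acutely. Net current (minus basal) read at −85 mV 300 s after break-in; n ≥ 6 cells.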

NFAT = assay: GFP-NFAT translocation in RBL-2H3 cells; conditions: 10 μM, thapsigargin 1 μM then 2 mM Ca2+ re-addition
How it was run: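 RBL-2H3 cells electroporated with GFP-NFAT (20 μg DNA, 300 V, 275 μF) 12–18 h beforehand, on coverslips. In nominally Ca2+-free buffer, stores depleted with 1 μM thapsigargin for 5 min, then 2 mM CaCl2 added. Test compound at 10 μM in all buffers. Basal taken before depletion. Cells fixed in paraformaldehyde with DAPI-stained nuclei. Nuclear/cytosolic GFP intensity ratio measured; ≥18 cells per condition.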

STIM1/Orai1 = STIM1/Orai1 (Homo sapiens, UniProt Q96D31)
How it was run: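 Whole-cell recording at room temperature in HEK293 transiently co-expressing CFP-STIM1 and YFP-Orai1. CRAC activated by 20 mM EGTA in the pipette with 10 mM CaCl2 in the bath. Bath then switched to divalent-free solution to carry Na+ current. Test compound (10 μM) applied acutely; current followed over time; n = 4 cells.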

CRAC currents in native RBL-2H3 cells, sequence (Q5M848 whole entry): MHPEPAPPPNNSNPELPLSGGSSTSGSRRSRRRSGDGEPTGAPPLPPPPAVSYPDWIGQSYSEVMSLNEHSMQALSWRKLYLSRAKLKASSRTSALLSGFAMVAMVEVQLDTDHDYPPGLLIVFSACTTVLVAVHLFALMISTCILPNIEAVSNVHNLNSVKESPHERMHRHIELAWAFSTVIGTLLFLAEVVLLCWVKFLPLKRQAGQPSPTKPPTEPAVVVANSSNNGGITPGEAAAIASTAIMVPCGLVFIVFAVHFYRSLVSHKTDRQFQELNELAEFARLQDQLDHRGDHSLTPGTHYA
STIM1/Orai1-mediated SOCE, sequence (Q5M848 whole entry, the tested form may be a part): as the sequence (Q5M848 whole entry) above
STIM1/Orai1, sequence (Q96D31 whole entry, species assumed): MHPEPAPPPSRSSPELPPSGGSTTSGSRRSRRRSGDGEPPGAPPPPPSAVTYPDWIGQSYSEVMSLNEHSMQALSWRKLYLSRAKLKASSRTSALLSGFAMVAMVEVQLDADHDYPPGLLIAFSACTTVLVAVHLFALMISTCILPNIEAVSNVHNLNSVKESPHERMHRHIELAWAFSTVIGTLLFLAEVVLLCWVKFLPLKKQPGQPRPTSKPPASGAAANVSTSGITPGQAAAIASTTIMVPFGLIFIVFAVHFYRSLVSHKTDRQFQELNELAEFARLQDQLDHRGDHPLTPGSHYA
STIM1/Orai1, sequence (Q13586 23-685 partner, species assumed): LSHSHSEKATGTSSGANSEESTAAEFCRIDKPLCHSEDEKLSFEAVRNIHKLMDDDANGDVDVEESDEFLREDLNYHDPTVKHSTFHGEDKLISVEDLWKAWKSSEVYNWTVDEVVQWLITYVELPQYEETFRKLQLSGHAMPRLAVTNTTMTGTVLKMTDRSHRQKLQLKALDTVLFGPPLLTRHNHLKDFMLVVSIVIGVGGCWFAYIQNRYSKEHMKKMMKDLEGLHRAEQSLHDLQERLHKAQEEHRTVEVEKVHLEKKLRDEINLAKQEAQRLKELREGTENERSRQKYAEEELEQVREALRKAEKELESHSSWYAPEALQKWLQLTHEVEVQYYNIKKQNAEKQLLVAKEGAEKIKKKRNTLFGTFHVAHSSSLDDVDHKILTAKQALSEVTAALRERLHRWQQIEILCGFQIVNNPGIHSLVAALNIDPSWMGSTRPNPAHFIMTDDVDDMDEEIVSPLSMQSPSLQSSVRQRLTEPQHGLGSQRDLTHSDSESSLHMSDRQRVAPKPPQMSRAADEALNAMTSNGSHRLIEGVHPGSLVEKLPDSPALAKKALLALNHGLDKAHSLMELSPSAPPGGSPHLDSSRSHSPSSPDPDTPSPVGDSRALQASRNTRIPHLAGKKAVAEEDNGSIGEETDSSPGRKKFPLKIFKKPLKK

| Effect on TRPC3 Ca2+ entry-mediating conductance (TRPC3) | IC50 [1] [nM] | Higher potency in SOCE model than in TRPC3-ROCE model, orders of magnitude ([1]; RBL-2H3 SOCE vs TRPC3 ROCE) [OM] | Higher potency in SOCE model than in TRPC3-ROCE model ([1]; ratio of IC50 values, RBL-2H3 SOCE vs TRPC3 ROCE) | Effect on CRAC Ca2+ entry-mediating conductance [2] | Effect on divalent-free sodium current through CRAC pore (STIM1/Orai1; 10 μM, divalent-free conditions) | Effect on native CRAC currents upon acute administration ([2]; acute administration, 3 μM, native RBL-2H3 cells) | SMILES | Effect on ionomycin-initiated degranulation (RBL-2H3 cells; 3 μM) | Effect on ionomycin-initiated degranulation (RBL-2H3 cells; 10 μM) | Effect on NFAT translocation (NFAT) | Effect on reconstituted CRAC pore currents upon acute administration (STIM1/Orai1; HEK293 expressing STIM1 and Orai1, passive store depletion with EGTA) |
| --- | --- | --- | --- | --- | --- | --- | --- | --- | --- | --- | --- |
| completely eliminated | 590 | 0.85 | sevenfold | completely eliminated | – | – | Cc1nnsc1C(=O)Nc1ccc(-n2nc(C(F)(F)F)cc2C(F)(F)F)cc1 [Pyr2, N-(4-(3,5-bis(trifluoromethyl)-1H-pyrazole-1-yl)phenyl)-4-methyl-1,2,3-thiadiazole-5-carboxamide] | substantially reduced degranulation | suppressed responses down to basal levels | clearly inhibited NFAT translocation | – |
| completely eliminated | – | – | – | completely eliminated | affecting sodium influx through it | rapidly suppresses | CCOC(=O)c1cnn(-c2ccc(NC(=O)C(Cl)=C(Cl)Cl)cc2)c1C(F)(F)F [Pyr3, ethyl 1-(4-(2,3,3-trichloroacrylamido)phenyl)-5-(trifluoromethyl)-1H-pyrazole-4-carboxylate] | substantially reduced degranulation | suppressed responses down to basal levels | clearly inhibited NFAT translocation | acutely blocks a reconstituted CRAC pore in a dose-dependent, non-reversible manner |
